In experiment [1] the test system is A549. The experiment is described as follows: Antiproliferative activity against human A549 cells incubated for 2 days by MTT assay. The format is functional, cell-based. As to conditions: A549, 48 h. A digest of the protocol: (§1)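 MTT assay. Cells seeded at 3 × 10³/well (HeLa, A549, HMEC-1, HEK-293) or 5 × 10³/well (HT-29, MCF-7) in their growth media with serial compound dilutions from 10 mM DMSO stocks. Incubated 2 days at 37 °C, 5% CO₂, then MTT added for 3 h and formazan dissolved in DMSO. A540 read and viability expressed versus untreated cells. IC₅₀ determined graphically; three independent experiments.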
For orientation: Tetrazolium dyes change colour on reduction, which living cells bring about.

Experiment [2] concerns HeLa. The experiment can be described thus: Antiproliferative activity against human HeLa cells incubated for 2 days by MTT assay. Format: functional, cell-based. To be noted: 48 h. A digest of the protocol:
as §1

Experiment [3] deals with HMEC-1. The experiment is described as follows: Effect on VEGFR2 in HMEC1 cells assessed as membrane VEGFR2 level at 100 uM incubated for 24 hrs by flow cytometric analysis relative to control. The format is functional, Homo sapiens. A digest of the protocol:
(§2)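 HMEC-1 cells exposed 24 h to compound at 100 µM. Membrane VEGFR-2 measured on fixed cells stained with Alexa Fluor 647 anti-CD309; total VEGFR-2 measured after Triton X-100 permeabilization before fixation. Read by flow cytometry as % of DMSO control.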
In general terms: In flow cytometry, cells or beads pass a laser one at a time.

Experiment [4] has as its target Programmed cell death 1 ligand 1 (Homo sapiens) (UniProt Q9NZQ7). The experiment can be described thus: Binding affinity to PDL1 (unknown origin) assessed as change in melting temperature at 100 uM by fluorescence based real time RT-PCR analysis. For orientation: In qPCR the cycle at which signal appears reflects the starting amount.
For experiment [5], the system named is HEK293. The experiment can be described thus: Antiproliferative activity against HEK293 cells incubated for 2 days by MTT assay. Format: cell-based. To be noted: Homo sapiens, HEK293, 48 h. A digest of the protocol:
as §1

The subject of experiment [6] is A549. The experiment is described as follows: Effect on VEGFR2 in human A549 cells assessed as membrane VEGFR2 level at 100 uM incubated for 24 hrs by flow cytometric analysis relative to control. Format: functional. A digest of the protocol: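 A549 cells exposed 24 h to compound at 100 µM. Membrane VEGFR-2 stained on fixed cells with Alexa Fluor 647 anti-VEGFR-2; Triton X-100 permeabilization before fixation used for total VEGFR-2. Flow cytometry, % of DMSO control; mean ± SD of three experiments.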

Experiment [7] relates to A549. The experiment can be described thus: Effect on VEGFR2 in human A549 cells assessed as total VEGFR2 level at 100 uM incubated for 24 hrs by flow cytometric analysis relative to control. Format: functional.
The test system of experiment [8] is MCF7. The experiment can be described thus: Antiproliferative activity against human MCF7 cells incubated for 2 days by MTT assay. The format is functional, cell-based. To be noted: MCF7, 48 h. A digest of the protocol:
as §1

The test system of experiment [9] is A549. The experiment can be described thus: Immunomodulatory activity in human A549 cells assessed as reduction in PD-L1 expression level at 100 uM incubated for 24 hrs by ELISA relative to control. The format is functional. Further details: scale not given: the % may be the effect or the level left. The procedure, abridged: (§3)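 A549 cells (3·10⁵/well) treated 24 h with compound; final concentration 100 µM for some compounds and 15 µM for others per table footnote. Lysates protein-normalized by Bradford, and PD-L1 and c-Myc quantified by commercial ELISA kits as % of DMSO-treated cells. Mean ± SD of three experiments.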

Experiment [10] concerns HMEC-1. The experiment is described as follows: Antiproliferative activity against HMEC1 cells incubated for 2 days by MTT assay. Format: cell-based. To be noted: Homo sapiens, HMEC-1, 48 h. A digest of the protocol:
as §1

Experiment [11] addresses Vascular endothelial growth factor receptor 2 (Homo sapiens) (UniProt P35968).
The subject of experiment [12] is HMEC-1. The experiment is described as follows: Effect on VEGFR2 in HMEC1 cells assessed as total VEGFR2 level at 100 uM incubated for 24 hrs by flow cytometric analysis relative to control. The format is functional, Homo sapiens. A digest of the protocol: as §2
Experiment [13] deals with HT-29. The experiment is described as follows: Antiproliferative activity against human HT-29 cells incubated for 2 days by MTT assay. The format is functional, cell-based. As to conditions: HT-29, 48 h. The procedure, abridged:
as §1

Experiment [14] has as its system A549. The experiment can be described thus: Effect on VEGFR2 in human A549 cells assessed as total VEGFR2 level at 10 uM incubated for 24 hrs by flow cytometric analysis relative to control. Format: functional.
For experiment [15], the system named is HMEC-1. The experiment can be described thus: Antiangiogenic activity against HMEC1 cells assessed as inhibition of tube formation incubated for 20 hrs by matrigel based tube formation assay. The format is functional, Homo sapiens. A digest of the protocol:
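HMEC-1 cells in EGM-2MV medium seeded at 2 x 10⁴ cells/well on Matrigel (10 mg/mL, gelled 30 min at 37°C) and attached for 30 min. Compounds were added at different concentrations and tube formation was assessed after 20 h at 37°C. The minimum concentration at which inhibition began was reported. Data representative of three experiments.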

Experiment [16] has as its system A549. The experiment can be described thus: Induction of apoptosis in human A549 cells assessed as apoptotic cells at 100 uM incubated for 24 hrs by FITC-Annexin V staining based flow cytometric analysis (reference value: 20%). Format: functional.
Experiment [17] concerns A549. The experiment can be described thus: Effect on VEGFR2 in human A549 cells assessed as membrane VEGFR2 level at 10 uM incubated for 24 hrs by flow cytometric analysis relative to control. The format is functional. The procedure, abridged:
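A549 cells incubated 24 h with compound at 10 µM. Membrane VEGFR-2 (fixed cells) and total VEGFR-2 (permeabilized or lysate) stained with Alexa Fluor 647 anti-CD309 and quantified by flow cytometry relative to DMSO control; mean ± SD of three experiments.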

Experiment [18] relates to A549. The experiment is described as follows: Immunomodulatory activity in human A549 cells assessed as reduction in c-Myc expression level at 100 uM incubated for 24 hrs by ELISA relative to control. The format is functional. More on the design: scale not given: the % may be the effect or the level left. The procedure, abridged:
as §3

The subject of experiment [19] is A549. The experiment is described as follows: Antiproliferative activity against human A549 cells at 200 uM incubated for 24 hrs in presence of Jurkat T cells by trypan blue staining based Neubauer chamber method relative to control. Format: functional. The procedure, abridged: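 Co-culture of 5 × 10⁴ tumor cells/well with 2 × 10⁵ PD-1-expressing Jurkat T cells in 1.5 mL, treated 24 h with compound at 200 µM. Supernatant discarded; tumor cells trypsinized, stained with trypan blue and living cells counted in a Neubauer chamber. Proliferation inhibition (%) attributable to Jurkat presence reported; representative of three experiments.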

Chain of Programmed cell death 1 ligand 1 (Homo sapiens) (Q9NZQ7 whole entry): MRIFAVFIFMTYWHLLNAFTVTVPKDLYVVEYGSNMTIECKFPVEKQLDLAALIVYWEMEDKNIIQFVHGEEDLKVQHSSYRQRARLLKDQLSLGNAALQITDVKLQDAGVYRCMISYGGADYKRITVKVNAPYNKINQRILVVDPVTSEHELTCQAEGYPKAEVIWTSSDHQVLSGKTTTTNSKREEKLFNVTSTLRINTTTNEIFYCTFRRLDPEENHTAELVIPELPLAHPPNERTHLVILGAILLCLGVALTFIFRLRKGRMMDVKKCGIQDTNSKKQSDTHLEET
Chain of Vascular endothelial growth factor receptor 2 (Homo sapiens) (P35968 whole entry): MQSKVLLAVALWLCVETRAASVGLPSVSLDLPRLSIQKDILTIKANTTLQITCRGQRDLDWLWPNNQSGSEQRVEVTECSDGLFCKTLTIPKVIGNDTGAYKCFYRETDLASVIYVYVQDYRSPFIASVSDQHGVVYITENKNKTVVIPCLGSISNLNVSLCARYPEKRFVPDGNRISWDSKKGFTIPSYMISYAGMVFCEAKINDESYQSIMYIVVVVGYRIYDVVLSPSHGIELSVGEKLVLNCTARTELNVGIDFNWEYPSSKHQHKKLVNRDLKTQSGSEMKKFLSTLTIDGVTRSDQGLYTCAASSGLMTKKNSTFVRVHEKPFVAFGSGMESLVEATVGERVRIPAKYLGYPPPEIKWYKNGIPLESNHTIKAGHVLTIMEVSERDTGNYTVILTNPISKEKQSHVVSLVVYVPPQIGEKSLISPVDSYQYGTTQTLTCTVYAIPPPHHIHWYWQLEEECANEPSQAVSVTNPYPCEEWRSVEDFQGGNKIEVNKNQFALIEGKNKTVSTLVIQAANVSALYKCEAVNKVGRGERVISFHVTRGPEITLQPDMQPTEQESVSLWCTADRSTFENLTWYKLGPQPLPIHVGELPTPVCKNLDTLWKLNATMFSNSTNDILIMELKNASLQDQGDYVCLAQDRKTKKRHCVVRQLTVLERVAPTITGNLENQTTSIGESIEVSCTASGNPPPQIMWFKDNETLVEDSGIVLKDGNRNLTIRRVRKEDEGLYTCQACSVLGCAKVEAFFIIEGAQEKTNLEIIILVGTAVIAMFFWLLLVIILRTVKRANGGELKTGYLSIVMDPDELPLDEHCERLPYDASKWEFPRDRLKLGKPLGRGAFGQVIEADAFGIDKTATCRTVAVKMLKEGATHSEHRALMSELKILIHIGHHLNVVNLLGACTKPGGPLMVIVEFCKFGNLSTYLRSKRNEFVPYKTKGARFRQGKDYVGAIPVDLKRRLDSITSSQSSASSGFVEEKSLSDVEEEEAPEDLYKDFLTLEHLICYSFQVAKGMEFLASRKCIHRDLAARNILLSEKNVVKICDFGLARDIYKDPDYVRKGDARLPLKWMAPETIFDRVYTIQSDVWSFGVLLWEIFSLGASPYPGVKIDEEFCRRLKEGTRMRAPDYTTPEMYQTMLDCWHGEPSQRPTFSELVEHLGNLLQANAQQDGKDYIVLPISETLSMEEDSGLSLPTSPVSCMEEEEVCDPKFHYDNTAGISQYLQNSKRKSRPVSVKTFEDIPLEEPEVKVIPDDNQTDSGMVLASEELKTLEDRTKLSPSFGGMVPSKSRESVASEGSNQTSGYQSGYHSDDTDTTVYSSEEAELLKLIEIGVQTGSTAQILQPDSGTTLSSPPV

For orientation: IC50 means the concentration at which inhibition is half-maximal. The ΔTm is the shift of the melting midpoint relative to a reference. With `COc1ccc(Cc2cn(CCNC(=O)Nc3ccc(Br)cc3)nn2)cc1`, the IC50 in [1], in experiment [2], in experiment [5], in experiment [8], in experiment [10] and in experiment [13] was greater than 200 µM each time. Besides, the Activity in experiment [3] was 40%; in experiment [6] it was 70%; in experiment [7], 61%; in [9], greater than 100%; in experiment [12], 55%. For the same molecule, the figures for the ΔTm in experiment [4] and in experiment [11] were 8.74 °C and 2.61 °C, respectively.
On to `COc1ccc(/C=C\c2cccc(NC(=O)Nc3ccc(Cl)cc3)c2)cc1`, for which the IC50 in experiment [1] came out at 29 µM; in experiment [2], 8 µM; in [5] it was 20 µM; in [8], 17 µM; in experiment [10], 33 µM; in experiment [13] it was 33 µM. Besides, the Activity amounted to 100% in experiment [14], 75% in experiment [9], 69% in experiment [16] and 118% in experiment [17]. Moreover, in experiment [15], the MAC came to 1 µM.
In the case of `COc1ccc(CCc2cccc(NC(=O)Nc3cccc(Cl)c3)c2)cc1`, the IC50 in experiment [1] was greater than 200 µM; in [2] it was 16.5 µM; in experiment [5] it was 5.3 µM; in experiment [8], 8.2 µM; in experiment [10], 50 µM; in [13], 14 µM. Besides, the ΔTm in experiment [4] is 5.2 °C; in experiment [11], 4.1 °C. Besides, the Activity is reported as 98% in experiment [14]; 51% in experiment [9]; 51% in experiment [18]; 95% in experiment [16]; 97% in experiment [17]. Also, the MAC in [15] came out at 10 µM.
On to `COc1ccc(Cc2cn(CCNC(=O)Nc3cccc(C)c3)nn2)cc1`, for which the 50% inhibitory concentration (IC50) in experiment [1], in experiment [2], in experiment [5], in [8], in experiment [10] and in experiment [13] was greater than 200 µM each time. The Activity is 76% in experiment [3], 90% in experiment [9] and 91% in [12]. The thermal shift (ΔTm) in [4] came out at 2.55 °C; in experiment [11], 5.21 °C.
Consider `COc1ccc(CCc2cccc(NC(=O)Nc3ccccc3Cl)c2)cc1`, for which the IC50 is 24 µM in experiment [1]; 69 µM in experiment [2]; 90 µM in experiment [5]; greater than 100 µM in experiment [8]; 48 µM in experiment [10]; 20 µM in experiment [13]. The ΔTm in experiment [4] stood at 2.25 °C; in [11], 16.2 °C. Besides, the Activity in [14] amounted to 100%; in experiment [9], 61%; in [18], 63%; in [16], 76%; in [17] it was 100%. For the same molecule, in experiment [15], the MAC worked out at 1 µM.
On to `COc1ccc(Cc2cn(CCNC(=O)Nc3ccccc3C)nn2)cc1`, for which the IC50 in experiment [1], in [2], in experiment [5], in [8], in [10] and in [13] was greater than 200 µM each time. Besides, the Activity is on record as 79% in experiment [3], 82% in experiment [9] and 100% in experiment [12]. Besides, the ΔTm in [4] came to 2.18 °C; in experiment [11] it was 9.98 °C. Besides, the MAC in experiment [15] came out at 200 µM.
As to `COc1ccc(/C=C\c2cccc(NC(=O)Nc3ccccc3Cl)c2)cc1`, the half-maximal inhibitory concentration (IC50) in experiment [1] turned out to be 21 µM; in experiment [2], 22 µM; in experiment [5], 6.5 µM; in experiment [8] it was 19 µM; in [10], 33 µM; in experiment [13], 12 µM. Also, the Activity in experiment [14] is listed as 177%; in [9] it was 83%; in experiment [16], 61%; in experiment [17], 114%. Also, in [15], the MAC turned out to be 10 µM.
For the molecule `COc1ccc(Cc2cn(CCNC(=O)Nc3cccc(Br)c3)nn2)cc1`, the 50% inhibitory concentration (IC50) in [1], in experiment [2], in experiment [5], in experiment [8], in experiment [10] and in [13] was greater than 200 µM in each case. Further, the Activity in experiment [3] was found to be 79%; in [6], 98%; in experiment [7], 80%; in [9], 80%; in experiment [12], 78%. Also, the values for the ΔTm in [4] and in experiment [11] were 0.79 °C and 7.34 °C, respectively.
On to `COc1ccc(CCc2cccc(NC(=O)Nc3ccc(Cl)cc3)c2)cc1`, for which the IC50 in [1] is greater than 200 µM; in [2], 21 µM; in experiment [5], 1.8 µM; in experiment [8], 15.3 µM; in [10], greater than 200 µM; in [13], 1.5 µM. In addition, the ΔTm in experiment [4] worked out at 2.27 °C; in [11], 10.2 °C. In addition, the Activity stood at 96% in experiment [14]; 16% in [19]; 38% in experiment [9]; 44% in experiment [18]; 65% in [16]; 97% in experiment [17]. The MAC in experiment [15] turned out to be 100 µM.
On to `CCN(CC)CCNC(=O)c1c(C)[nH]c(/C=C2\C(=O)Nc3ccc(F)cc32)c1C` [SUNITINIB], for which the IC50 in experiment [1] was 11 µM; in experiment [2] it was 7.8 µM; in experiment [5] it was 5 µM; in experiment [8] it was 0.08 µM; in [10] it was 7 µM; in experiment [13] it was 3.8 µM. The MAC in experiment [15] amounted to 3 µM. Further, in experiment [16], the Activity came to 56%.
`COc1ccc(Cc2cn(CCNC(=O)Nc3ccccc3)nn2)cc1`: the concentration for half-maximal inhibition (IC50) in [1], in [2], in [5], in [8], in [10] and in experiment [13] was greater than 200 µM each time. Besides, the Activity is 97% in experiment [3], 83% in experiment [9] and 105% in [12]. For the same molecule, the shift in melting temperature (ΔTm) in experiment [4] was 2.1 °C; in experiment [11], 10.5 °C.
Consider `COc1ccc(/C=C\c2cccc(NC(=O)Nc3cccc(Cl)c3)c2)cc1`, for which the IC50 in experiment [1] turned out to be 38 µM; in experiment [2] it was 10.5 µM; in experiment [5] it was 5 µM; in [8] it was 37.2 µM; in experiment [10], 32.9 µM; in experiment [13], 20 µM. The Activity in experiment [14] was found to be 186%; in experiment [9] it was 92%; in experiment [16], 17%; in experiment [17], 102%. Further, the MAC in [15] was determined as 10 µM.

The values are drawn from ChEMBL document CHEMBL4346668, “Novel multitarget inhibitors with antiangiogenic and immunomodulator properties” (Eur J Med Chem, 2019).
